Measurements published in ChEMBL document CHEMBL1145127 (J Med Chem, 2003).

Columns and labels:
Phosphodiesterase 3B = Phosphodiesterase 3B (Bos taurus, UniProt E1BN64); test: Inhibition of bovine aorta PDE3 (Phosphodiesterase 3)
Rattus norvegicus [1] = species on record: Rattus norvegicus; test: Effective concentration against rat aortic smooth muscle cell; format: functional
Outline: (§1)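 Rat aortic smooth muscle cells cultured in DMEM with 10% fetal calf serum at 37 °C, seeded at (2-5) × 10⁴ cells/well and used confluent after 3-5 days. Cells preincubated 30 min at 37 °C in PBS with inhibitor, then stimulated with atrial natriuretic factor (0.1 µM) 10 min. Intracellular cGMP extracted with 65% ethanol. Triplicate wells, DMSO ≤0.1%. EC50 taken as concentration giving half-maximal cGMP increase.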

[2] = target: cGMP-specific 3',5'-cyclic phosphodiesterase (Bos taurus, UniProt Q28156); test: In vitro inhibitory activity against bovine phosphodiesterase 5
[3] = Oral bioavailability in rat was determined; format: ADME, organism-based; details: in vivo
Phosphodiesterase 1 = Phosphodiesterase 1 (Bos taurus, UniProt Q01061+P14100); test: Inhibition of bovine aorta PDE1 (Phosphodiesterase 1); format: protein assay
[4] = The total clearance time in plasma in rat was determined; format: ADME, organism-based
Phosphodiesterase 6 = test: Inhibition of bovine retina PDE6 (Phosphodiesterase 6); format: protein assay, Bos taurus
[5] = target: cGMP-dependent 3',5'-cyclic phosphodiesterase (Homo sapiens, UniProt O00408); test: Inhibition of Human recombinant PDE2 (Phosphodiesterase 2)
[6] = Half life in rat; format: ADME, organism-based; details: in vivo
Rattus norvegicus [7] = species on record: Rattus norvegicus; test: Increased intracellular cGMP concentration in rat aortic smooth cells (RSMC) using atrial natriuretic factor; format: functional, cell-based; details: Aorta; outline: as §1
[8] = target: cGMP-specific 3',5'-cyclic phosphodiesterase (Bos taurus) (UniProt Q28156); test: Inhibition of bovine PDE5 (Phosphodiesterase 5); details: concentration not given here

Sequence of Phosphodiesterase 3B (E1BN64 whole entry): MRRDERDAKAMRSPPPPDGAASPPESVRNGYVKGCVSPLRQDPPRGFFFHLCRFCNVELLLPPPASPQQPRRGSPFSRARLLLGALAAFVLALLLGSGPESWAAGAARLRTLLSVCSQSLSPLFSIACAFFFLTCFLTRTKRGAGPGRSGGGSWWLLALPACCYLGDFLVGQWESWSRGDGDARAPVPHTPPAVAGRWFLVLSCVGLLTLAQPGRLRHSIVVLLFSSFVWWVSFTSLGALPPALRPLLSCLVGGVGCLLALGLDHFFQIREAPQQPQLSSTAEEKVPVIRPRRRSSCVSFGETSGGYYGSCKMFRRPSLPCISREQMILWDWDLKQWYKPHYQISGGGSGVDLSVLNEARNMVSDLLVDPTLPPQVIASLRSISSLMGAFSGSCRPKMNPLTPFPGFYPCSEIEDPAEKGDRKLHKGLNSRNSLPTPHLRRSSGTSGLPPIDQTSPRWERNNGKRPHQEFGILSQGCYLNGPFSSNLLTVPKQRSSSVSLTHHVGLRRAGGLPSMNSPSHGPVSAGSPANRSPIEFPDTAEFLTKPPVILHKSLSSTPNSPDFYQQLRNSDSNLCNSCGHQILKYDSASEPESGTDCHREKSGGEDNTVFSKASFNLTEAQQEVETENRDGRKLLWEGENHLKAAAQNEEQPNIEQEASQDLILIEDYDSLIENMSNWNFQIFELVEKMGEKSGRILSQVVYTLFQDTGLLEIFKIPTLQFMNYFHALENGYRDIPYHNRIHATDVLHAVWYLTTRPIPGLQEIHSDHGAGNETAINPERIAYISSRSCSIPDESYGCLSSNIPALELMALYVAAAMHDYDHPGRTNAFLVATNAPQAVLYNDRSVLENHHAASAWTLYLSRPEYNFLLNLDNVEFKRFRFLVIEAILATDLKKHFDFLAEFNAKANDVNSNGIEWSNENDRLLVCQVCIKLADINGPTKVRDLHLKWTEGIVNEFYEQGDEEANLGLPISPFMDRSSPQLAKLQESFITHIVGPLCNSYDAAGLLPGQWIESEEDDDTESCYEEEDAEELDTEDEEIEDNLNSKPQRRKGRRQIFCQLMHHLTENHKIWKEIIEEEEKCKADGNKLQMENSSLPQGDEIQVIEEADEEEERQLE
Sequence of cGMP-dependent 3',5'-cyclic phosphodiesterase (O00408 whole entry): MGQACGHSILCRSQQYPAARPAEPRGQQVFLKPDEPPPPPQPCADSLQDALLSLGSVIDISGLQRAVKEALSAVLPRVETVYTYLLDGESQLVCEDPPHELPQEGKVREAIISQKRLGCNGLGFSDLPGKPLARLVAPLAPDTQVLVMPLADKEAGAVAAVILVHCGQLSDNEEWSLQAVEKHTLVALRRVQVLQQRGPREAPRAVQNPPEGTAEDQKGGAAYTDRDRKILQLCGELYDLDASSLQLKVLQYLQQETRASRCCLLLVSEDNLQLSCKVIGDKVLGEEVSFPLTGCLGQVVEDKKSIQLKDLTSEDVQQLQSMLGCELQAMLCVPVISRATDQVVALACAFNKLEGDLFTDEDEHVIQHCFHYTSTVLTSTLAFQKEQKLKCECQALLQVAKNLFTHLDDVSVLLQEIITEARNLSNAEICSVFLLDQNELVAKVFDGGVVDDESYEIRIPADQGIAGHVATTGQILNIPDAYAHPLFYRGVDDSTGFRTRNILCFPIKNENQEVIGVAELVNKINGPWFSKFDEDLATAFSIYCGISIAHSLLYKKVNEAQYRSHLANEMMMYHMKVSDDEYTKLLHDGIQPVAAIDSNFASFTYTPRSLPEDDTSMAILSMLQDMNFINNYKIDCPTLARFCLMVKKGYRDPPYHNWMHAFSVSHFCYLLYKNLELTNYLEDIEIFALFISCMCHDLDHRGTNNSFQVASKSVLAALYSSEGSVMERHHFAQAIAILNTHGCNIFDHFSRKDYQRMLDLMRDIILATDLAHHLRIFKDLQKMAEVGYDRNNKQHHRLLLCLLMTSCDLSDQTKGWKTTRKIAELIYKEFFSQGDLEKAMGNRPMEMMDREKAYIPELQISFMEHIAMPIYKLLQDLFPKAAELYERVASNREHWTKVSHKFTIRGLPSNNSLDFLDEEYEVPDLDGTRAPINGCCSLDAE

| Compound | EC50 (Rattus norvegicus [1]; Rattus norvegicus) | IC50 [2] | also measured |
| --- | --- | --- | --- |
| CCCc1nn(C)c2c(=O)[nH]c(-c3cc(S(=O)(=O)N4CCN(C)CC4)ccc3OCC)nc12 |  |  | IC50 (Phosphodiesterase 3B): 9200 nM |
| CCCCN1C(=O)C2Cc3c([nH]c4ccccc34)C(c3ccc(OC)cc3)N2C1=O (configuration not stated) | 1000 nM |  |  |
| CCCCN1CC(=O)N2C(c3ccc4c(c3)OCO4)c3[nH]c4ccccc4c3C[C@@H]2C1=O (single isomer, unassigned) | 3500 nM | 138 nM |  |
| O=C1[C@H]2Cc3c([nH]c4ccccc34)[C@@H](c3ccc4c(c3)OCO4)N2C(=O)CN1C1CCCCC1 | 300 nM | 5 nM |  |
| CN1CC(=O)N2[C@H](c3ccc4c(c3)OCO4)c3[nH]c4ccccc4c3C[C@@H]2C1=O (stereo in doubt; 12a) |  |  | bioavailability [3]: 63%; EC50 (Rattus norvegicus [1]): 150 nM; IC50 (Phosphodiesterase 1): > 10000 nM; clearance [4]: 5.1 mL/min/kg; IC50 (Phosphodiesterase 6): 5100 nM; IC50 [5]: > 10000 nM; half-life [6]: 2.4 h; IC50 (Phosphodiesterase 3B): > 10000 nM |
| CCCCN1CC(=O)N2C(c3ccc(C)cc3)c3[nH]c4ccccc4c3C[C@@H]2C1=O (some centres not stated) | 350 nM | 26 nM |  |
| CCCCN1CC(=O)N2[C@H](c3ccc(OC)cc3)c3[nH]c4ccccc4c3C[C@@H]2C1=O | 1500 nM | 5 nM |  |
| O=C1NCC(=O)N2[C@H](c3ccc4c(c3)OCO4)c3[nH]c4ccccc4c3C[C@H]12 (stereo in doubt) [NORTADALAFIL] |  | 12 nM | EC50 (Rattus norvegicus [1]): 600 nM |
| COc1ccc([C@H]2c3[nH]c4ccccc4c3C[C@@H]3C(=O)N(Cc4ccccc4)CN23)cc1 | > 10000 nM | 60 nM |  |
| COc1ccc([C@@H]2c3[nH]c4ccccc4c3C[C@@H]3C(=O)N(C4CCCC4)CC(=O)N23)cc1 | 200 nM | 17 nM |  |
| O=C1[C@H]2Cc3c([nH]c4ccccc34)[C@@H](c3ccc4c(c3)OCO4)N2C(=O)CN1Cc1ccccc1 | 800 nM | 3 nM |  |
| CCCCN1CC(=O)N2[C@H](c3ccc4c(c3)OCO4)c3[nH]c4ccccc4c3C[C@@H]2C1=O (stereo in doubt) |  | 5 nM | EC50 (Rattus norvegicus [1]): 600 nM |
| CCCCN1C[C@H]2Cc3c([nH]c4ccccc34)[C@@H](c3ccc(OC)cc3)N2C1 |  | > 10000 nM |  |
| CCCCN1CC(=O)N2C(c3ccc(Cl)cc3)c3[nH]c4ccccc4c3C[C@@H]2C1=O (some centres not stated) | > 10000 nM | 15 nM |  |
| COc1ccc(C2c3[nH]c4ccccc4c3C[C@@H]3C(=O)N(C)C(=O)N23)cc1 (some centres not stated) | 1000 nM | 10 nM |  |
| CC(C)N1CC(=O)N2[C@H](c3ccc4c(c3)OCO4)c3[nH]c4ccccc4c3C[C@@H]2C1=O (stereo in doubt) |  | 6 nM | EC50 (Rattus norvegicus [1]): 500 nM |

| Compound | EC50 (Rattus norvegicus [1]; Rattus norvegicus) | IC50 [2] | also measured |
| --- | --- | --- | --- |
| O=C1NCC(=O)N2[C@H](c3ccc4c(c3)OCO4)c3[nH]c4ccccc4c3C[C@H]12 (stereo in doubt; 16) [NORTADALAFIL] | 300 nM | 11 nM |  |
| CCCCN1CC(=O)N2[C@H](c3ccc4c(c3)OCO4)c3[nH]c4ccccc4c3C[C@@H]2C1=O (stereo in doubt; 13) | 1000 nM | 3 nM |  |
| CCCCN1CC(=O)N2C(c3ccc(C#N)cc3)c3[nH]c4ccccc4c3C[C@@H]2C1=O (some centres not stated) |  | 758 nM |  |
| COc1ccc([C@@H]2c3[nH]c4ccccc4c3C[C@@H]3C(=O)N(CC4CC4)CC(=O)N23)cc1 | 500 nM | 6 nM |  |
| Cc1ccc([C@@H]2c3[nH]c4ccccc4c3C[C@@H]3C(=O)N(CC4CC4)CC(=O)N23)cc1 | 600 nM | 23 nM |  |
| CCCCN1CC(=O)N2C(c3ccccc3)c3[nH]c4ccccc4c3C[C@@H]2C1=O (some centres not stated) | > 10000 nM | 91 nM |  |
| CN1CC(=O)N2[C@H](c3ccc4c(c3)OCO4)c3[nH]c4ccccc4c3C[C@@H]2C1=O (stereo in doubt) |  |  | EC50 (Rattus norvegicus [1]): 500 nM |
| CCCCN1C(=O)[C@H]2Cc3c([nH]c4ccccc34)C(c3ccc(OC)cc3)N2C1=O (some centres not stated) |  |  | EC50 (Rattus norvegicus [7]): 700 nM |
| O=C1[C@H]2Cc3c([nH]c4ccccc34)C(c3ccc4c(c3)OCO4)N2C(=O)N1Cc1ccccc1 (some centres not stated) | 3000 nM | 6 nM |  |
| CCCCN1CC(=O)N2C(c3ccc(OC)cc3)c3[nH]c4ccccc4c3C[C@@H]2C1=O (some centres not stated) | > 10000 nM | 70 nM |  |
| CCN1CC(=O)N2[C@H](c3ccc(OC)cc3)c3[nH]c4ccccc4c3C[C@@H]2C1=O | 500 nM |  |  |
| CCCCN1CC(=O)N2C(c3ccc(OC)c(OC)c3)c3[nH]c4ccccc4c3C[C@@H]2C1=O (some centres not stated) |  |  | inhibition [8]: 62% |
| CN1C[C@H]2Cc3c([nH]c4ccccc34)[C@@H](c3ccc4c(c3)OCO4)N2C1=O | > 10000 nM | 60 nM |  |
| COc1ccc([C@@H]2c3[nH]c4ccccc4c3C[C@@H]3C(=O)N(C)CC(=O)N23)cc1 | 200 nM | 41 nM |  |
| COc1ccc(C2c3[nH]c4ccccc4c3C[C@@H]3C(=O)N(Cc4ccccc4)C(=O)N23)cc1 (some centres not stated) | > 10000 nM | 18 nM |  |
| CC(C)N1CC(=O)N2[C@H](c3ccc4c(c3)OCO4)c3[nH]c4ccccc4c3C[C@@H]2C1=O (stereo in doubt; 14) |  | 8 nM | EC50 (Rattus norvegicus [1]): 150 nM |
